Test results: PMC3077804 (ACS Chemical Biology, 2010)

Molecular target: T1, AarA (Providencia stuartii, UniProt P46116)
T1 sequence (P46116 1-281): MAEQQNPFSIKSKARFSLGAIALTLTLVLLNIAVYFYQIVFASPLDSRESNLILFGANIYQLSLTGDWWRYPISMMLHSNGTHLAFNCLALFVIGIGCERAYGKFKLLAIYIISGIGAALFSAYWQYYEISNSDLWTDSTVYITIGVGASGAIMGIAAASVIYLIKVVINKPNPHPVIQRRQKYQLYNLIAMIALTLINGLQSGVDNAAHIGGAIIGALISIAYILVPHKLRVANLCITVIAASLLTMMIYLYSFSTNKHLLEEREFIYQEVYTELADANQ
Test: In vitro fluorescent assay
Type: biochemical
Details: SAR
Summary of the method: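 Fluorogenic KSp21 peptide (600 nM) cleaved at 24−25 °C by 100 nM AarA or 37 nM chymotrypsin. Buffer: 25 mM Hepes pH 7.4, 5 mM EDTA, 5% glycerol, 0.5% DDM and 20% DMSO (final). Compound was preincubated with enzyme for 30 min at 25 °C, and the reaction was started with peptide. Stopped after 50−60 min, still in the linear phase, with 1 M phosphoric acid pH 1.5; fluorescence read.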

| SMILES | inhibitory activity against AarA in the fluorescent assay (in words) |
| --- | --- |
| Cc1ccc(S(=O)(=O)NC(CCCCN)C(=O)CCl)cc1 (centres unmarked) [TLCK] | inactive |
| Cc1ccc(S(=O)(=O)N[C@@H](Cc2ccccc2)C(=O)CCl)cc1 [TPCK] | inactive |
